In ChEMBL document CHEMBL3046871, “Antimicrobial and antiprotozoal activities of secondary metabolites from the fungus Eurotium repens” (Med Chem Res, 2012):
In brackets after ≈: the same amount, converted by molar mass. Activity calls are given as the source filed them. No cut-off for these calls is given here.

Legend:
[1] = test system: Nakaseomyces glabratus; experiment: Antifungal activity against Candida glabrata ATCC 90030 at 20 ug/ml; format: functional, organism-based
[2] = test system: Staphylococcus aureus; experiment: Antibacterial activity against Staphylococcus aureus ATCC 29213; format: functional, organism-based
[3] = test system: Pichia kudriavzevii; experiment: Antifungal activity against Pichia kudriavzevii ATCC 6258 at 20 ug/ml; format: functional, organism-based
[4] = test system: Cryptococcus neoformans; experiment: Antifungal activity against Cryptococcus neoformans ATCC 90113 at 20 ug/ml; format: functional, organism-based
[5] = test system: Pseudomonas aeruginosa; experiment: Antibacterial activity against Pseudomonas aeruginosa ATCC 27853; format: functional, organism-based
[6] = test system: Staphylococcus aureus; experiment: Antibacterial activity against methicillin-resistant Staphylococcus aureus ATCC 33591; format: functional, organism-based
[7] = test system: Leishmania donovani; experiment: Antileishmanial activity against promastigote form of Leishmania donovani after 48 hr by alamar blue assay; format: functional, organism-based
Outline: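 A 3-day-old promastigote culture grown in RPMI 1640 with 10% FCS at 26°C was diluted to 5 × 10^5/ml. Drug dilutions were made directly in the cell suspension, then incubated 48 h at 26°C. Growth was read by Alamar blue fluorescence (ex 544/em 590 nm). IC50 came from dose–response curves, with pentamidine and amphotericin B as standards.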

[8] = test system: Mycobacterium intracellulare; experiment: Antibacterial activity against Mycobacterium intracellulare ATCC 23068; format: functional, organism-based
[9] = test system: Aspergillus fumigatus; experiment: Antifungal activity against Aspergillus fumigatus ATCC 204305; format: functional, organism-based
[10] = test system: Candida albicans; experiment: Antifungal activity against Candida albicans ATCC 90028; format: functional, organism-based
[11] = test system: Plasmodium falciparum; experiment: Antimalarial activity against chloroquine-sensitive Plasmodium falciparum D6 after 72 hr by plasmodial LDH assay; format: functional, organism-based
Outline: (§1)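 Compounds dissolved in DMSO (2 mg/ml stock), serially diluted. Culture at 2% parasitemia and 2% hematocrit in RPMI 1640 with 10% human serum and 60 μg/ml amikacin, under 90% N2/5% O2/5% CO2, 37°C for 72 h. LDH read-out: Malstat reagent 30 min, then NBT/PES 1 h in dark, acetic acid stop, absorbance 650 nm. IC50 from dose–response curves. Chloroquine positive control; 0.25% DMSO vehicle.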

[12] = test system: Vero; experiment: Cytotoxicity against Chlorocebus aethiops (African green monkey) Vero cells after 48 hr by neutral red assay; format: cell-based, Chlorocebus sabaeus
[13] = test system: Escherichia coli; experiment: Antibacterial activity against Escherichia coli ATCC 35218; format: functional, organism-based
[14] = test system: Nakaseomyces glabratus; experiment: Antifungal activity against Candida glabrata ATCC 90030; format: functional, organism-based
[15] = test system: Staphylococcus aureus; experiment: Antibacterial activity against Staphylococcus aureus ATCC 29213 at 20 ug/ml; format: functional, organism-based
[16] = test system: Plasmodium falciparum; experiment: Antimalarial activity against chloroquine-resistant Plasmodium falciparum W2 after 72 hr by plasmodial LDH assay; format: functional, organism-based; outline: as §1
[17] = test system: Staphylococcus aureus; experiment: Antibacterial activity against methicillin-resistant Staphylococcus aureus ATCC 33591 at 20 ug/ml; format: functional, organism-based
[18] = test system: Cryptococcus neoformans; experiment: Antifungal activity against Cryptococcus neoformans ATCC 90113; format: functional, organism-based
[19] = test system: Pichia kudriavzevii; experiment: Antifungal activity against Pichia kudriavzevii ATCC 6258; format: functional, organism-based
[20] = Leishmania donovani, 48 h, read-out: IC50
[21] = Plasmodium falciparum, D6, 72 h, read-out: IC50
[22] = Plasmodium falciparum, W2, 72 h, read-out: IC50

| SMILES | Activity [1] | IC50 [2] [µg/mL] | Activity [3] | Activity [4] | Activity [5] | IC50 [6] [µg/mL] | IC50 [7, 20] [µg/mL] | Activity [8] | Activity [9] | Activity [10] | IC50 [11, 21] [µg/mL] | IC50 [12] | Activity [13] | IC50 [14] [µg/mL] | Activity [15] | IC50 [16, 22] [µg/mL] | Activity [17] | IC50 [11] | IC50 [16] | IC50 [18] [µg/mL] | other results |
| --- | --- | --- | --- | --- | --- | --- | --- | --- | --- | --- | --- | --- | --- | --- | --- | --- | --- | --- | --- | --- | --- |
| CCCCCCCc1c(O)cc(CC=C(C)C)c(O)c1C=O [FLAVOGLAUCIN] | inactive | 14.3 (≈ 47 µM) | inactive | inactive | inactive | 10.4 (≈ 34.2 µM) | 23 (≈ 75.6 µM) | inactive | inactive | inactive | 3 (≈ 9.85 µM) | Non-toxic | inactive | – | – | – | – | – | – | – | – |
| CCCCC/C=C/c1c(O)cc(CC=C(C)C)c(O)c1CO | – | – | inactive | inactive | inactive | 12 (≈ 39.3 µM) | 19 (≈ 62.4 µM) | inactive | inactive | inactive | 3 (≈ 9.85 µM) | Non-toxic | inactive | 7.17 (≈ 23.6 µM) | inactive | 2.8 (≈ 9.2 µM) | – | – | – | – | – |
| C=CC(C)(C)c1[nH]c2c(CC=C(C)C)cc(CC=C(C)C)cc2c1C[C@@H]1NC(=O)[C@H](C)NC1=O [ECHINULIN] | inactive | – | inactive | inactive | inactive | – | – | inactive | inactive | inactive | – | Non-toxic | inactive | – | inactive | – | inactive | Not Active | Not Active | – | IC50 [7]: Not Active |
| CCC/C=C/c1cc2c(C=O)c(O)c(CC=C(C)C)cc2o1 | – | 7.75 (≈ 26 µM) | inactive | – | inactive | 5.4 (≈ 18.1 µM) | – | inactive | inactive | inactive | 3 (≈ 10.1 µM) | Non-toxic | inactive | 1.13 (≈ 3.79 µM) | – | 2.8 (≈ 9.38 µM) | – | – | – | 5.31 (≈ 17.8 µM) | – |
| CCC/C=C/C=C/c1c(O)cc(CC=C(C)C)c(O)c1C=O [DIHYDROAUROGLAUCIN] | – | – | inactive | inactive | inactive | – | 20 (≈ 66.6 µM) | inactive | inactive | inactive | – | Non-toxic | inactive | 2.39 (≈ 7.96 µM) | inactive | – | inactive | Not Active | Not Active | – | – |
| CCCCC/C=C/c1c(O)cc(CC=C(C)C)c(O)c1C=O [TETRAHYDROAUROGLAUCIN] | – | 13.5 (≈ 44.7 µM) | inactive | inactive | inactive | – | 22 (≈ 72.7 µM) | inactive | inactive | inactive | 2.8 (≈ 9.26 µM) | Non-toxic | inactive | 6.15 (≈ 20.3 µM) | – | 2.3 (≈ 7.61 µM) | inactive | – | – | – | – |
| C/C=C/C=C/C=C/c1c(O)cc(CC=C(C)C)c(O)c1C=O [AUROGLAUCIN] | – | – | – | inactive | inactive | – | 7.5 (≈ 25.1 µM) | inactive | inactive | inactive | – | Non-toxic | inactive | 7.33 (≈ 24.6 µM) | inactive | – | inactive | – | – | – | IC50 [19]: 10.9 µg/mL (≈ 36.6 µM) |
| Cc1c(O)cc(O)c2c1COC2=O [5,7-DIHYDROXY-4-METHYLPHTHALIDE] | inactive | – | inactive | – | inactive | – | – | inactive | inactive | inactive | – | Non-toxic | inactive | – | inactive | – | inactive | Not Active | Not Active | 18.1 (≈ 100 µM) | IC50 [7]: Not Active |
| C[C@@H]1[C@H](O)[C@@H](C)/C=C/C=C/C=C/C=C/C=C/C=C/C=C/[C@H](O[C@@H]2O[C@H](C)[C@@H](O)[C@H](N)[C@@H]2O)C[C@@H]2O[C@](O)(C[C@@H](O)C[C@@H](O)[C@H](O)CC[C@@H](O)C[C@@H](O)CC(=O)O[C@H]1C)C[C@H](O)[C@H]2C(=O)O [AMPHOTERICIN B] | – | – | – | – | – | – | – | – | – | – | – | – | – | 0.32 (≈ 0.346 µM) | – | – | – | – | – | 1.23 (≈ 1.33 µM) | IC50 [19]: 0.36 µg/mL (≈ 0.39 µM) |
